As usually defined, the pIC50 is the IC50 on a negative log10 scale, so that one unit is a factor of ten.

For data set [1], the target named is T1, Probable periplasmic serine endoprotease DegP-like (Chlamydia trachomatis, UniProt P18584).
T1 sequence (P18584 whole entry): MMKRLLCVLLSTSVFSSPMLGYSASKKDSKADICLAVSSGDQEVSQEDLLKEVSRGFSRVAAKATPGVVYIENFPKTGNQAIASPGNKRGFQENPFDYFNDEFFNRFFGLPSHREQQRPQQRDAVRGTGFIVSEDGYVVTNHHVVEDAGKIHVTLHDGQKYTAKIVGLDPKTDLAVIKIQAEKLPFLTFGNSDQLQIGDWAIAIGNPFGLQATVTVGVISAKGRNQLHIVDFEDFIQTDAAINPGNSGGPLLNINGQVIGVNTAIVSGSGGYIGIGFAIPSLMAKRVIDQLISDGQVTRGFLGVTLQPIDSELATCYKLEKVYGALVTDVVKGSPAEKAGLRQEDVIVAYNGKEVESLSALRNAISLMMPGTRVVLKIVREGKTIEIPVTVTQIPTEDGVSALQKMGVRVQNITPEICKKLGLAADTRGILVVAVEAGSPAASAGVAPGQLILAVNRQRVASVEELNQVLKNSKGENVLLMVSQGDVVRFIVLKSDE
Nature of the data set: Inhibition of recombinant Chlamydia trachomatis HtrA serine protease using MeOCoum-ENLHLPLPI1F-D as substrate measured after 30 mins.

The test system of data set [2] is HEp-2. Nature of the data set: Cytotoxicity against human HEp-2 cells assessed as reduction in cell viability by measuring MTS reduction at 25 uM measured after 24 hrs by MTS assay relative to control. The data set is classed as toxicity, cell-based. The conditions noted are these: hep-2, 24 h. An outline of the steps: (§1)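 HEp-2 cells plated at 5000/well, treated 24 h after plating with 25 or 100 µM inhibitor, 1% v/v DMSO or medium alone, triplicate; after 24 h exposure, MTS/PMS added for 4 h and A490 read; viability expressed relative to DMSO control; mean ± SEM, n = 3.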
Background: Formazan colour is commonly taken as a measure of viable cells.

The test system of data set [3] is HEp-2. Nature of the data set: Cytotoxicity against human HEp-2 cells assessed as loss of cell integrity by measuring cytosolic LDH release at 25 to 100 uM […] by LDH assay. The settings on record: hep-2, 100 µM, dose 25-100 µM. The data set is classed as toxicity, cell-based. Put shortly: (§2)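 HEp-2 cells at 5000/well, dosed 24 h after plating with 25 or 100 µM, 1% v/v DMSO or medium, triplicate; after 8 h treatment supernatant taken, incubated 30 min with CytoTox reagent then stop solution, A490 read; maximum release from untreated cells lysed with 0.8% v/v Triton X-100 45 min before harvest; extracellular LDH as % of maximum; n = 3.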

The subject of data set [4] is HEp-2. Nature of the data set: Cytotoxicity against human HEp-2 cells assessed as loss of cell integrity by measuring cytosolic LDH release at 25 to 100 uM […] by LDH assay relative to control. The format is toxicity, cell-based. The settings on record: hep-2, 100 µM, dose 25-100 µM. Put shortly:
as §2
Background: LDH in the medium is a marker of cell lysis.

For data set [5], the system named is Chlamydia trachomatis. Nature of the data set: Antibacterial activity against Chlamydia trachomatis D/UW-3/Cx infected in human HEp-2 cells assessed as reduction in bacterial titer below threshold at 50 uM administered at 16 hrs post infection and measured 44 hrs post infection. The data set is classed as functional, organism-based. The conditions noted are these: time 28.0 hrs. Put shortly:
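C. trachomatis D (D/UW-3/Cx) in monolayers seeded 20,000 cells/well 24 h before infection; synchronised at 500 × g, 28 °C, 30 min; treated at 16 h PI (25, 50, 100 µM, triplicate) beside 1% v/v DMSO and media controls; harvested 44 h PI, passaged onto fresh monolayers, fixed, stained; IFU/mL compared against limit of detection.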

Data set [6] relates to Chlamydia pecorum. Put plainly: Antibacterial activity against Chlamydia pecorum MC/MarsBar infected in human HEp-2 cells assessed as reduction in bacterial titre at 25 uM administered at 16 hrs post infection and measured 44 hrs post infection. The data set is classed as functional, organism-based. The settings on record: time 28.0 hrs.
The nature of data set [7]: Cytotoxicity against human HEp-2 cells assessed as cell viability at 25 to 100 uM measured after 24 hrs by MTS assay relative to control. The conditions noted are these: dose 25-100 µM, read-out: Activity. The data set is classed as toxicity, cell-based. Put shortly: as §1
Data set [8] relates to HEp-2. Nature of the data set: Cytotoxicity against human HEp-2 cells assessed as reduction in cell viability measured after 24 hrs by MTS assay. The data set is classed as toxicity, cell-based. The settings on record: hep-2, 24 h. Put shortly: as §1
Data set [9] concerns Chlamydia pecorum. Nature of the data set: Antibacterial activity against Chlamydia pecorum MC/MarsBar infected in human HEp-2 cells assessed as reduction in bacterial titre at 25 to 100 uM administered at 16 hrs post infection and measured 44 hrs post infection. The format is functional, organism-based. The settings on record: dose 25-100 µM, time 28.0 hrs.
The test system of data set [10] is Chlamydia trachomatis. Put plainly: Antibacterial activity against Chlamydia trachomatis D/UW-3/Cx infected in human HEp-2 cells assessed as reduction in bacterial titer at 25 to 100 uM administered at 16 hrs post infection and measured 44 hrs post infection. The data set is classed as functional, organism-based. The settings on record: dose 25-100 µM, time 28.0 hrs.

The nature of data set [11]: Cytotoxicity against human HEp-2 cells assessed as cell viability at 100 uM measured after 24 hrs by MTS assay relative to control. The data set is classed as toxicity, cell-based. The settings on record: read-out: Activity. Put shortly:
as §1

Data set [12] relates to HEp-2. Put plainly: Cytotoxicity against human HEp-2 cells assessed as loss of cell integrity by measuring cytosolic LDH release at 100 uM […] by LDH assay. The format is toxicity, cell-based. The conditions noted are these: hep-2, 100 µM. An outline of the steps: as §2
Data set [13] concerns the target T2, Probable periplasmic serine endoprotease DegP-like (Chlamydia trachomatis) (UniProt P18584).
T2 sequence (whole entry): T1 sequence (P18584 whole entry)
Nature of the data set: Potency index, ratio of JO146 IC50 to test compound IC50 for inhibition of recombinant Chlamydia trachomatis HtrA serine protease using MeOCoum-ENLHLPLPI1F-D as substrate measured after 30 mins.

Molecules are shown by their SMILES. pIC50: −log10 of the molar value. Active and inactive are the calls of the source.

Turning to `CC(C)C(NC(=O)[C@@H]1C[C@@H](OC(=O)CCN)CN1C(=O)[C@@H](NC(=O)OC(C)(C)C)C(C)(C)C)P(=O)(Oc1ccccc1)Oc1ccccc1` (mixture of isomers), in [1], the negative logarithm of the IC50 (pIC50) was 4.82. For the same compound, the Activity in [2] was less than 30%; in data set [3], “Non-Toxic”.
Consider `CC(C)C(NC(=O)[C@@H]1C[C@@H](C2CCCCC2)CN1C(=O)[C@@H](NC(=O)OC(C)(C)C)C(C)(C)C)P(=O)(Oc1ccccc1)Oc1ccccc1` (mixture of isomers), for which the Activity in data set [4] worked out at 80%. The pIC50 in data set [1] is 3.79. For the same compound, the result in data set [5] and in data set [6] was Active. For the same compound, in data set [7], the viability at 24 h, up to 100 µM was 10%.
As for `CC(C)C(NC(=O)[C@@H]1C[C@@H](O)CN1C(=O)[C@@H](NC(=O)OC(C)(C)C)C(C)(C)C)P(=O)(Oc1ccccc1)Oc1ccccc1` (mixture of isomers), in [1], the pIC50 was 4.85. Moreover, the Activity in data set [2] was less than 30%; in data set [3] it was “Non-Toxic”.
Take `CC(C)C(NC(=O)[C@@H]1C[C@H](n2cc(CO)nn2)CN1C(=O)[C@@H](NC(=O)OC(C)(C)C)C(C)(C)C)P(=O)(Oc1ccccc1)Oc1ccccc1` (mixture of isomers): the Activity result in data set [8] was “Non-Toxic”.
Same read-out and setting: for `CC(C)C(NC(=O)[C@@H]1C[C@@H](n2nnc(O)c2O)CN1C(=O)[C@@H](NC(=O)OC(C)(C)C)C(C)(C)C)P(=O)(Oc1ccccc1)Oc1ccccc1` (mixture of isomers) the value was “Non-Toxic”.
Turning to `CC(C)C(NC(=O)[C@@H]1C[C@H](n2nncc2C(C)(C)O)CN1C(=O)[C@@H](NC(=O)OC(C)(C)C)C(C)(C)C)P(=O)(Oc1ccccc1)Oc1ccccc1` (mixture of isomers), the pIC50 in data set [1] is 4.52. For the same compound, the result in data set [9] and in data set [10] was Active. Besides, the Activity entry in data set [8] is on record as “Non-Toxic”.
With `CC(C)C(NC(=O)[C@@H]1CCCN1C(=O)[C@@H](NC(=O)OC(C)(C)C)C(C)C)P(=O)(Oc1ccccc1)Oc1ccccc1` (some centres not stated), the pIC50 in data set [1] is 4.66.
On to `CC(C)C(NC(=O)[C@@H]1C[C@@H](n2cc(C(N)=O)nn2)CN1C(=O)[C@@H](NC(=O)OC(C)(C)C)C(C)(C)C)P(=O)(Oc1ccccc1)Oc1ccccc1` (mixture of isomers), for which the Activity entry in data set [8] was “Non-Toxic”.
Take `CC(C)C(NC(=O)[C@@H]1C[C@@H](OC(=O)CN)CN1C(=O)[C@@H](NC(=O)OC(C)(C)C)C(C)(C)C)P(=O)(Oc1ccccc1)Oc1ccccc1` (mixture of isomers): the pIC50 in [1] was 4.86. Besides, the Activity was less than 30% in data set [2] and “Non-Toxic” in data set [3].
The matching figures for `CC(C)C(NC(=O)[C@@H]1C[C@H](O)CN1C(=O)[C@@H](NC(=O)OC(C)(C)C)C(C)(C)C)P(=O)(Oc1ccccc1)Oc1ccccc1` (mixture of isomers): 4.31, less than 30% and “Non-Toxic”.
For `CC(C)C(NC(=O)[C@@H]1CCCCN1C(=O)[C@@H](NC(=O)OC(C)(C)C)C(C)(C)C)P(=O)(Oc1ccccc1)Oc1ccccc1` (mixture of isomers), the negative logarithm of the IC50 (pIC50) in data set [1] is 4.09. For the same compound, the result in data set [5] and in data set [6] was Active. Further, the Activity is reported as less than 30% in data set [2], “Non-Toxic” in data set [12] and “Non-Toxic” in [3]. In addition, the viability at 24 h, 100 µM in [11] came to 50%.
Regarding `CC(=O)O[C@@H]1C[C@@H](C(=O)NC(C(C)C)P(=O)(Oc2ccccc2)Oc2ccccc2)N(C(=O)[C@@H](NC(=O)OC(C)(C)C)C(C)(C)C)C1` (mixture of isomers), in data set [1], the pIC50 is 5.41. Also, the result in [5] and in data set [6] was Active. The figures for the Activity in data set [2] and in data set [3] were less than 30% and “Non-Toxic”, respectively.
On to `CC(C)C(NC(=O)[C@@H]1C[C@@H](n2cc(C(C)(C)O)nn2)CN1C(=O)[C@@H](NC(=O)OC(C)(C)C)C(C)(C)C)P(=O)(Oc1ccccc1)Oc1ccccc1` (mixture of isomers), for which the negative logarithm of the IC50 (pIC50) in data set [1] was 4.14. Also, the Activity entry in data set [8] was “Non-Toxic”.
Take `CC(C)C(NC(=O)[C@@H]1CCCN1C(=O)[C@@H](NC(=O)OC(C)(C)C)C(C)(C)C)P(=O)(Oc1ccccc1)Oc1ccccc1` (some centres not stated): the negative-log IC50 (pIC50) in data set [1] was 4.80. Besides, the Ratio IC50 in [13] turned out to be 1.38.
For the compound `CC(C)C(NC(=O)[C@@H]1C[C@@H](n2cc(CO)nn2)CN1C(=O)[C@@H](NC(=O)OC(C)(C)C)C(C)(C)C)P(=O)(Oc1ccccc1)Oc1ccccc1` (mixture of isomers), in [1], the pIC50 is 4.10. For the same compound, in data set [10], the result was Active. In addition, the Activity result in data set [8] was “Non-Toxic”.
The matching figures for `CC(C)C(NC(=O)[C@@H]1C[C@@H](n2nncc2C(C)(C)O)CN1C(=O)[C@@H](NC(=O)OC(C)(C)C)C(C)(C)C)P(=O)(Oc1ccccc1)Oc1ccccc1` (mixture of isomers): 4.02, “Active” and “Non-Toxic”.
As for `CC(C)C(NC(=O)[C@@H]1C[C@@H](c2ccccc2)CN1C(=O)[C@@H](NC(=O)OC(C)(C)C)C(C)(C)C)P(=O)(Oc1ccccc1)Oc1ccccc1` (mixture of isomers), the pIC50 in [1] is 4.23. Besides, the result in data set [5] and in data set [6] was Active. In addition, the Activity is less than 30% in data set [2] and “Non-Toxic” in data set [3].
Consider `CC(C)C(NC(=O)[C@@H]1C[C@@H](n2nncc2C(N)=O)CN1C(=O)[C@@H](NC(=O)OC(C)(C)C)C(C)(C)C)P(=O)(Oc1ccccc1)Oc1ccccc1` (mixture of isomers), for which the outcome in data set [9] and in data set [10] was Active. In [8], the Activity result is “Non-Toxic”.
Turning to `CC(C)C(NC(=O)[C@@H]1C[C@H](n2nnc(O)c2O)CN1C(=O)[C@@H](NC(=O)OC(C)(C)C)C(C)(C)C)P(=O)(Oc1ccccc1)Oc1ccccc1` (mixture of isomers), the negative-log IC50 (pIC50) in data set [1] is 4.64. For the same compound, the Activity entry in data set [8] was “Non-Toxic”.
